B1: tRNA (parent)
chain: GUUCCGUUGGCGUAAUGGUAACGCGUCUCCCUCCUAAGGAGAAGACUGCGGGUUCGAGUCCCGUACGGAACG

The record followed here is the RNAGym collection of RNA variant scans (doi:10.1126/science.aae0568).

This sample holds only a part of the variants without activity. Bounds are passed on as bounds.

In the data set the parent is B1. In words: yeast fitness relative to wild type (ratio to wild type); higher = fitter; tRNA-Arg(CCU), competitive growth, 37 C, YPD. An outline of the steps: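 Gene amplicons from the start population and from each of six end populations were read by 100-nucleotide paired-end sequencing. Those end populations came from pooled Saccharomyces cerevisiae strains carrying tRNA-Arg(CCU) gene variants at the native locus, competed in YPD at 37°C for 24 hours. Fitness relative to wild type was worked out from changes in genotype frequencies. Genotypes needed ≥ 100 starting reads, and estimates < 0.5 were set to 0.5.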
For the variant G18A A36U, the yeast fitness turned out to be 0.66.
In the case of G17C A21G C27U C33G A42U it was 0.621; in that of G17C C31A, 0.551; in that of G17C C29G G39A, not above 0.5.
On to G17C A36G A57G C66U A69C, for which the yeast fitness was determined as 0.59.
In the case of G17C U54C it was 0.536.
Take G17A A45G A65U: the yeast fitness was 0.559.
In the case of G17C A36G A45G it was 0.505.
The figure for G17C C30G C33G is not above 0.5; for G17A C30G C46U G63C C66U it is not above 0.5.
For the variant G17C C24U A36G, the yeast fitness was found to be 0.607.
Consider G17C C66U, for which the yeast fitness amounted to 0.705.
As for G17A C33G A40U A45G A65G, the yeast fitness was not above 0.5.
The figure for G17A C30A C66U A70G is not above 0.5; for G17A C31G C49G it is not above 0.5; for G17A C62U A69U it is 0.587.
Turning to G17A U19A C24U G25C, the yeast fitness was not above 0.5.
As for G17A C22A U35C A45C C46U, the yeast fitness worked out at 0.537.
For G17A A21G U26C C66A, the yeast fitness is not above 0.5.
For G17A U32A G67C, the yeast fitness came out at 0.6.
On to G17A C34U C46G A65U, for which the yeast fitness was not above 0.5.
Regarding G17A A20G C30A, the yeast fitness was 0.628.
G17A C62A: the yeast fitness was 0.558.
In the case of G17A C62U it was 0.736.
In the case of G17A C31A G48C it was not above 0.5; in that of G17A A20G G25C C34U C46G G63A A65C, 0.561; in that of G17C G48C G67C, not above 0.5.
Turning to G17A C33G A36G G63A, the yeast fitness is not above 0.5.
Regarding G17A A20C C24U, the yeast fitness turned out to be 0.562.
For the variant G17A A69C A70C, the yeast fitness is 0.588.
The figure for G17A C34A A57U is not above 0.5; for G17A C30A A57U G58A it is not above 0.5.
In the case of G17C C31G A45C U54C C55A, the yeast fitness was not above 0.5.
In the case of G17C A42C G68A it was not above 0.5.
Consider G17A A57U, for which the yeast fitness came to 0.644.
In the case of G17A U59C it was 0.62.
The figure for G17A A42C A70C is 0.688.
For G17A C22U U32A C34U A37G A40U C62A G63A, the yeast fitness was 0.512.
Turning to G17A A70U, the yeast fitness was found to be 0.864.
In the case of G17A A21G U26C C62U it was not above 0.5; in that of G17C A40G G41A G56C, not above 0.5; in that of G17C C34U, 0.529.
The figure for G17C C22U C60G is 0.719; for G17A A20G U53A it is not above 0.5.
On to G17C C33U, for which the yeast fitness was determined as 0.556.
For the variant G17A C30G, the yeast fitness is 0.604.
In the case of G17C G63C, the yeast fitness was not above 0.5.
The figure for G17A C60G is 0.586; for G17A U28A A37G it is not above 0.5; for G17C G23C it is 0.517.
In the case of G17C U32A C46A it was 0.582.
Regarding G17C A21G U26G, the yeast fitness is not above 0.5.
With G17A A20C G25A, the yeast fitness was 0.506.
In the case of G17C G18C C30G U53A U64G it was not above 0.5.
In the case of G17A C33G A40U G51C it was not above 0.5.
For G17C C29G A43G, the yeast fitness is not above 0.5.
In the case of G17A C33A A37U A57G it was not above 0.5.
The figure for G17A U32C is 0.704.
In the case of G17A U32G it was 0.572; in that of G17C G23A G25C C29G A36U G39A C46U C55U, not above 0.5; in that of G17A A20G U28A U35A A70C, not above 0.5.
G17A U19C: the yeast fitness worked out at 0.95.
On to G17C G50A, for which the yeast fitness was 0.616.
In the case of G17A C22U A37U U47A G68C it was not above 0.5.
As to G17A A36G C66U, the yeast fitness was found to be 0.65.
Regarding G17U C29G, the yeast fitness is 0.544.
In the case of G17C C22U C30U A37U it was not above 0.5.
As for G17C C33A C55A, the yeast fitness was 0.672.
Take G17C U28A C34G G38A U59A: the yeast fitness is not above 0.5.
Take G17A A45G: the yeast fitness was determined as 0.875.
The figure for G17C U47C is 0.711.
The figure for G17A C30G A45G C61G is not above 0.5; for G17A C22A A36G A45C C46U it is not above 0.5; for G17A C30U A57C A69C it is 0.688.
In the case of G18A A36C G48A it was not above 0.5; in that of G17C A20C C49U G52A C61A C62G, not above 0.5; in that of G17C U19C C24A U32C, not above 0.5.
With U16G U28A A42U U54A, the yeast fitness is not above 0.5.
The figure for G17C U53A G56A A57C A65C is not above 0.5; for G17C U35A it is not above 0.5.
The figure for U16G U26A C34U G50A is 0.552; for G17C A43U it is 0.589.
In the case of G17A U47C A57G A69U it was not above 0.5; in that of G17C G25C C66U, not above 0.5.
G17A G52A: the yeast fitness was 0.549.
For the variant G17A U19A C30U G67A, the yeast fitness is not above 0.5.
The figure for G17C G52C U64A is not above 0.5; for G17A A20C G44C it is 0.617.
The figure for G17C A42G A70G is not above 0.5; for G17A A37C A69C it is 0.648; for G17C C29A A36G A43U it is not above 0.5.
Consider G17C U28A C30A C31A, for which the yeast fitness amounted to 0.623.
With G17C C24G U28A C30U C49U A65U A69C, the yeast fitness was not above 0.5.
U16G G68A: the yeast fitness came to 0.967.
In the case of U16G U32C, the yeast fitness came out at 0.915.
With G17A G56A C66U, the yeast fitness came to 0.678.
In the case of G17C G44A A45C it was not above 0.5; in that of G17C C49G, 0.743; in that of G17A U54C U59C C61G, not above 0.5.
In the case of G17C A43U G48A C66G it was not above 0.5.
Consider G17A C27G C46G A65G, for which the yeast fitness is not above 0.5.
The figure for G17C C24A A36U G41C is not above 0.5; for G17A G25A it is 0.886.
G17C C30G A57C C61G: the yeast fitness came out at 0.613.
In the case of G17C G18C G63C U64C, the yeast fitness was not above 0.5.
In the case of G17C U28C C55A C60A it was not above 0.5; in that of G18A A20U A36U A65C, 0.706; in that of G17C U19A A36C A37U C60G G67C, not above 0.5.
The figure for G17A C60G C61G is not above 0.5; for G17A A20G C27G A36C U47A G68A it is not above 0.5; for U16G U19G C29G G50C C66U it is not above 0.5.
With G17C C24G C34U, the yeast fitness stood at 0.527.
Regarding G18A A21U U32A G56A, the yeast fitness amounted to 0.561.
On to G17C U19C A20G G68U, for which the yeast fitness is not above 0.5.
With G17C C22U C49G, the yeast fitness is not above 0.5.
As for G18A A20U C62A A70C, the yeast fitness came to 0.552.
On to G17A G68A, for which the yeast fitness was 0.81.
The figure for G17A G68C is 0.928.
G17A A37C G52A G56A G63C: the yeast fitness is not above 0.5.
The figure for G17C U35C G51A C66G is not above 0.5; for G17A C61A G63A G67A it is 0.542; for G17C A70C it is 0.751.
The figure for G17C A70G is 0.616; for G17C A70U it is 0.713.
For G17C A36G C49U C66U A69C, the yeast fitness amounted to 0.598.
On to G17C C33G G48U, for which the yeast fitness is not above 0.5.
As for G17C A42C C55U, the yeast fitness was not above 0.5.
In the case of G17C A57G G67A it was 0.56; in that of G17C G25C C30U A65C, not above 0.5; in that of G17C C24U G41A, not above 0.5.
For G17A C34A C49U G52U, the yeast fitness was not above 0.5.
In the case of G17C G18C U19G C24G it was not above 0.5; in that of G17C C33U A43G, not above 0.5; in that of G18A A21C G39A C55U C60G A69U, 0.523.
As for G17C A37G G56C, the yeast fitness is not above 0.5.
The figure for G17C G25C G50A U59C G68A is not above 0.5; for G17A A36U C46U it is not above 0.5; for G17C G23U U28A C31G it is 0.655.
In the case of G17C G67C it was 0.723; in that of G17A U28G C30G A40C A42U, not above 0.5; in that of G17A U54A, 0.566.
In the case of G17C C46G, the yeast fitness is 0.747.
The figure for G17A C55U C62U is not above 0.5.
Consider G18A A20U C31U, for which the yeast fitness was found to be 0.545.
As to G17C C34A A42U A43C, the yeast fitness is not above 0.5.
The figure for G17A C33U is 0.607; for G17A A42U U59C it is not above 0.5; for G17C G25C it is 0.658.
The figure for G17A U28C A42C C62U A70U is not above 0.5; for G17C C61U C62U C66A it is 0.593; for G17A G18A A42C C55U it is 0.508.
For G17A G56C G58C G68A, the yeast fitness is not above 0.5.
The figure for G17U A40U A42U C49G G51A C66A G68C is 0.536; for G17A C22U C27A C30G C49A it is not above 0.5; for G17C A21G U59G A65C it is not above 0.5.
As for G17A A37G, the yeast fitness was found to be 0.606.
For G17A A37U U47A G68C, the yeast fitness stood at 0.645.
In the case of G17C U32A C46A A69U it was not above 0.5; in that of G17C C33G A70G, not above 0.5; in that of G18A A37G C61U, not above 0.5.
The figure for G17C A20U A42U G67A is not above 0.5; for G17C A21G A40C G44C C61A it is 0.622; for G17A G48C C62A it is 0.549.
In the case of G17C A21C U28C C60A A65G it was not above 0.5.
As for G17C G48C, the yeast fitness was found to be 0.709.
In the case of G17A A21G C49U C60A G63A it was 0.529; in that of G18A A20G U35C G58A C60G, 0.558.
